Key:
MCF7 [1] = assay: Induction of apoptosis in human MCF7 cells assessed as cell death at 10 uM after 48 hrs by TUNEL analysis (reference value: 4.23 +/- 1.99%); format: functional
MCF7 [2] = assay: Cell cycle arrest in human MCF7 cells assessed as accumulation at subG1 phase at 15 uM after 12 hrs by propidium iodide staining-based flow cytometric analysis (reference value: 2.17 +/- 0.24%); format: functional
MCF7 [3] = assay: Induction of apoptosis in human MCF7 cells assessed as cell death at 10 uM after 12 hrs by TUNEL analysis (reference value: 6.02 +/- 0.85%); format: functional
MCF7 [4] = assay: Cell cycle arrest in human MCF7 cells assessed as accumulation at G2/M phase at 15 uM after 24 hrs by propidium iodide staining-based flow cytometric analysis (reference value: 32.37 +/- 7.73%); format: functional
MCF7 [5] = assay: Cell cycle arrest in human MCF7 cells assessed as accumulation at G2/M phase at 15 uM after 12 hrs by propidium iodide staining-based flow cytometric analysis (reference value: 22.11 +/- 3.86%); format: functional
MCF7 [6] = assay: Cell cycle arrest in human MCF7 cells assessed as accumulation at G0/G1 phase at 15 uM after 24 hrs by propidium iodide staining-based flow cytometric analysis (reference value: 51.83 +/- 5.64%); format: functional
MCF7 [7] = assay: Cell cycle arrest in human MCF7 cells assessed as accumulation at S phase at 15 uM after 4 hrs by propidium iodide staining-based flow cytometric analysis (reference value: 19.09 +/- 4.54%); format: functional
MCF7 [8] = assay: Induction of apoptosis in human MCF7 cells assessed as cell death at 10 uM after 24 hrs by TUNEL analysis (reference value: 9.82 +/- 2.62%); format: functional
MCF7 [9] = assay: Cell cycle arrest in human MCF7 cells assessed as accumulation at S phase at 15 uM after 12 hrs by propidium iodide staining-based flow cytometric analysis (reference value: 17.07 +/- 4.00%); format: functional
MCF7 [10] = assay: Cell cycle arrest in human MCF7 cells assessed as accumulation at G0/G1 phase at 15 uM after 12 hrs by propidium iodide staining-based flow cytometric analysis (reference value: 57.34 +/- 1.64%); format: functional
MCF7 [11] = assay: Induction of apoptosis in human MCF7 cells assessed as cell death at 5 uM after 24 hrs by TUNEL analysis (reference value: 9.28 +/- 1.71%); format: functional
MCF7 [12] = assay: Induction of apoptosis in human MCF7 cells assessed as cell death at 1 uM after 24 hrs by TUNEL analysis (reference value: 6.12 +/- 1.61%); format: functional
MCF7 [13] = assay: Induction of apoptosis in human MCF7 cells assessed as cell death at 15 uM after 24 hrs by TUNEL analysis (reference value: 5.13 +/- 4.32%); format: functional
MCF7 [14] = assay: Induction of apoptosis in human MCF7 cells assessed as cell death at 10 uM after 4 hrs by TUNEL analysis (reference value: 5.85 +/- 5.21%); format: functional
MCF7 [15] = assay: Cell cycle arrest in human MCF7 cells assessed as accumulation at S phase at 15 uM after 24 hrs by propidium iodide staining-based flow cytometric analysis (reference value: 12.39 +/- 1.54%); format: functional
MCF7 [16] = assay: Cell cycle arrest in human MCF7 cells assessed as accumulation at subG1 phase at 15 uM after 4 hrs by propidium iodide staining-based flow cytometric analysis (reference value: 5.90 +/- 1.36%); format: functional
MCF7 [17] = assay: Induction of apoptosis in human MCF7 cells assessed as cell death at 20 uM after 24 hrs by TUNEL analysis (reference value: 9.56 +/- 1.38%); format: functional
MCF7 [18] = assay: Cell cycle arrest in human MCF7 cells assessed as accumulation at G0/G1 phase at 15 uM after 4 hrs by propidium iodide staining-based flow cytometric analysis (reference value: 49.38 +/- 4.74%); format: functional
MCF7 [19] = assay: Cell cycle arrest in human MCF7 cells assessed as accumulation at G2/M phase at 15 uM after 4 hrs by propidium iodide staining-based flow cytometric analysis (reference value: 21.60 +/- 5.37%); format: functional
MCF7 [20] = assay: Cell cycle arrest in human MCF7 cells assessed as accumulation at subG1 phase at 15 uM after 24 hrs by propidium iodide staining-based flow cytometric analysis (reference value: 2.93 +/- 0.54%); format: functional
MCF7 [21] = assay: Cytotoxicity against human MCF7 cells after 72 hrs by MTT assay; format: functional; conditions: MCF7, 72 h
Outline: (§1)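 MTT read-out after 72 h exposure at 37 °C in humidified 5% CO2, with five concentrations between 0.01 and 100. GI50 is 50% growth reduction versus untreated controls, TGI is complete growth inhibition, and LC50 is the concentration killing 50% of cells. Minimum three independent experiments.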

CCRF-CEM = assay: Cytotoxicity against human CCRF-CEM cells after 72 hrs by MTT assay; format: functional; conditions: for CC50: read-out: LC50 (the source's name); outline: as §1
[22] = Cytotoxicity against human 184B5 cells after 72 hrs by MTT assay; format: cell-based; conditions: for GI50 at 72 h: 184B5 cells; for LC50 / TGI: 184b5, 72 h; outline: as §1
[23] = Cytotoxicity against human HTB-54 cells after 72 hrs by MTT assay; format: functional; conditions: HTB-54, 72 h; for CC50: read-out: LC50 (the source's name); outline: as §1
MCF7 [24] = assay: Selectivity ratio of GI50 for human 184B5 cells to GI50 for human MCF7 cells
Outline: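 Selectivity ratio is GI50 on non-tumoral 184B5 mammary cells divided by GI50 on MCF-7. Both come from the 72 h MTT assay. Ratio 3–6 means moderate selectivity, >6 high, and otherwise non-selective.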

HT-29 = assay: Cytotoxicity against human HT-29 cells after 72 hrs by MTT assay; format: functional; conditions: HT-29, 72 h; for CC50: read-out: LC50 (the source's name); outline: as §1
[25] = Permeability of the compound across human Caco2 cells; format: ADME, cell-based; conditions: Caco-2, read-out: permeability
[26] = Cytotoxicity against human BEAS2B cells after 72 hrs by MTT assay; format: cell-based, BEAS-2B; outline: as §1

`CC[C@@]1(O)C(=O)OCc2c1cc1n(c2=O)Cc2cc3ccccc3nc2-1` [CAMPTOTHECIN] gave an Activity (MCF7 [1]) of 46.12%, an Activity (MCF7 [2]) of 3.06% and an Activity (MCF7 [3]) of 11.36%. The Activity (MCF7 [4]) was 20.25%, the Activity (MCF7 [5]) was 20.21% and the Activity (MCF7 [6]) was 58.52%. For the same compound, the Activity (MCF7 [7]) was 18.36%, the Activity (MCF7 [8]) was 18.67% and the Activity (MCF7 [9]) was 16.24%. The Activity (MCF7 [10]) was 59.5%, the Activity (MCF7 [11]) was 13.42% and the Activity (MCF7 [12]) was 17.42%. The Activity (MCF7 [13]) was 21.21%, the Activity (MCF7 [14]) was 6.71% and the Activity (MCF7 [15]) was 15.27%. The Activity (MCF7 [16]) was 5.39%, the Activity (MCF7 [17]) was 17.59% and the Activity (MCF7 [18]) was 47.24%. The Activity (MCF7 [19]) was 23.38% and the Activity (MCF7 [20]) was 3.05%.
In the case of `C[Se]c1nc([Se]C)c2ccccc2n1`, the GI50 (MCF7 [21]) is reported as 5.97 µM, the LC50 (MCF7 [21]) is reported as > 100 µM and the TGI (MCF7 [21]) is reported as 50.7 µM. It also gave a GI50 (CCRF-CEM) of 31.2 µM, a TGI (CCRF-CEM) of 54.9 µM and a CC50 (CCRF-CEM) of 78.5 µM. The GI50 at 72 h [22] was 71.5 µM, the LC50 [22] was > 100 µM and the TGI [22] was > 100 µM. For the same compound, the GI50 [23] was 26.6 µM, the TGI [23] was 84.2 µM and the CC50 [23] was > 100 µM. The RatioGI50 (MCF7 [24]) was 12, the GI50 (HT-29) was 7.46 µM and the TGI (HT-29) was 33.8 µM. For the same compound, the CC50 (HT-29) was 76.8 µM.
With `CCCCC[Se]c1nc(NCc2ccccc2)c2ccccc2n1` the Activity (MCF7 [1]) was 14.91%, the GI50 (MCF7 [21]) was 0.05 µM and the LC50 (MCF7 [21]) was 99.4 µM. It also gave a TGI (MCF7 [21]) of 47.1 µM, an Activity (MCF7 [2]) of 2.13% and a GI50 (CCRF-CEM) of 34.5 µM. For the same compound, the TGI (CCRF-CEM) was 72.5 µM, the CC50 (CCRF-CEM) was > 100 µM and the GI50 at 72 h [22] was 70.9 µM. For the same compound, the LC50 [22] was > 100 µM, the TGI [22] was > 100 µM and the GI50 [23] was 37.7 µM. The TGI [23] was 81.1 µM, the CC50 [23] was > 100 µM and the Activity (MCF7 [3]) was 13.39%. It also gave an Activity (MCF7 [4]) of 34.79%, an Activity (MCF7 [5]) of 25.83% and an Activity (MCF7 [6]) of 46.97%. The Activity (MCF7 [7]) was 16.66%, the Activity (MCF7 [8]) was 30.13% and the Activity (MCF7 [9]) was 17.01%. The RatioGI50 (MCF7 [24]) was 1418, the Activity (MCF7 [10]) was 55.3% and the Papp [25] was 5.6 ×10⁻⁶ cm/s. The Activity (MCF7 [11]) was 14.37%, the Activity (MCF7 [12]) was 3.84% and the Activity (MCF7 [13]) was 24.88%. The Activity (MCF7 [14]) was 8.11%, the Activity (MCF7 [15]) was 12.2% and the Activity (MCF7 [16]) was 4.42%. The Activity (MCF7 [17]) was 30.95%, the GI50 at 72 h ([26]; BEAS2B cells) was 44.1 µM and the LC50 ([26]; beas-2b, 72 h) was > 100 µM. For the same compound, the TGI ([26]; beas-2b, 72 h) was > 100 µM, the Activity (MCF7 [18]) was 46.24% and the Activity (MCF7 [19]) was 28.5%. For the same compound, the GI50 (HT-29) was 72.7 µM, the TGI (HT-29) was > 100 µM and the CC50 (HT-29) was > 100 µM. For the same compound, the Activity (MCF7 [20]) was 3.28%.
